Reference: ChEMBL document CHEMBL5058577, “EUbOPEN Chemogenomics Library 2 (Multiplex)” (2022)

System: Fibroblast
Experiment: Multiplex assay against human fibroblast
Type: toxicity, cell-based
Summary of the method: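 Cells stained live at seeding with Hoechst33342, BioTracker Green Microtubule Cytoskeleton Dye, MitoTracker Red and Annexin V Alexa Fluor 680 were imaged on a CQ1 microscope at 37°C and 5% CO2 after compound addition. Their classification by CellPathfinder machine-learning gating ran from Hoechst high-intensity objects versus normal cells, to healthy, pyknosed or fragmented nuclei among normal cells, to mitotic or apoptotic among pyknosed cells. Tubulin, mitochondrial-mass and membrane-permeability phenotypes are per cents of healthy-nucleus cells.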

[1] = 12 h, 1 µM, compound concentration 1 uM, replicate 1
[2] = 12 h, 1 µM, compound concentration 1 uM, replicate 2
[3] = 12 h, 10 µM, compound concentration 10 uM, replicate 1
[4] = 12 h, 10 µM, compound concentration 10 uM, replicate 2
[5] = 24 h, 1 µM, compound concentration 1 uM, replicate 1
[6] = 24 h, 1 µM, compound concentration 1 uM, replicate 2
[7] = 24 h, 10 µM, compound concentration 10 uM, replicate 1
[8] = 24 h, 10 µM, compound concentration 10 uM, replicate 2
[9] = 48 h, 1 µM, compound concentration 1 uM, replicate 1
[10] = 48 h, 1 µM, compound concentration 1 uM, replicate 2
[11] = 48 h, 10 µM, compound concentration 10 uM, replicate 1
[12] = 48 h, 10 µM, compound concentration 10 uM, replicate 2

Compound: Cc1cnc(-c2cc(N3CCN(C(=O)CCS(C)(=O)=O)CC3)ncc2Cl)c(C)c1
- Population Apoptotic (%) [1]: 36%
- Population Fragmented Nuclei (%) [1]: 9%
- Population Healthy Nuclei (%) [1]: 71%
- Population Hoechst High Intensity Objects (%) [1]: 1%
- Population Membrane Permeable-Phenotype (%) [1]: 0%
- Population Mitochondria Different-Phenotype (%) [1]: 7%
- Population Mitotic Cells (%) [1]: 63%
- Population Normal (%) [1]: 98%
- Population Pyknosed Nuclei (%) [1]: 19%
- Population Tubulin-Different-Phenotype (%) [1]: 20%
- Total Cell Count [1]: 99
- Population Apoptotic (%) [2]: 31%
- Population Fragmented Nuclei (%) [2]: 22%
- Population Healthy Nuclei (%) [2]: 36%
- Population Hoechst High Intensity Objects (%) [2]: 9%
- Population Membrane Permeable-Phenotype (%) [2]: 7%
- Population Mitochondria Different-Phenotype (%) [2]: 10%
- Population Mitotic Cells (%) [2]: 68%
- Population Normal (%) [2]: 90%
- Population Pyknosed Nuclei (%) [2]: 41%
- Population Tubulin-Different-Phenotype (%) [2]: 50%
- Total Cell Count [2]: 85
- Population Apoptotic (%) [3]: 40%
- Population Fragmented Nuclei (%) [3]: 13%
- Population Healthy Nuclei (%) [3]: 71%
- Population Hoechst High Intensity Objects (%) [3]: 4%
- Population Membrane Permeable-Phenotype (%) [3]: 1%
- Population Mitochondria Different-Phenotype (%) [3]: 2%
- Population Mitotic Cells (%) [3]: 60%
- Population Normal (%) [3]: 95%
- Population Pyknosed Nuclei (%) [3]: 14%
- Population Tubulin-Different-Phenotype (%) [3]: 24%
- Total Cell Count [3]: 142
- Population Apoptotic (%) [4]: 26%
- Population Fragmented Nuclei (%) [4]: 21%
- Population Healthy Nuclei (%) [4]: 63%
- Population Hoechst High Intensity Objects (%) [4]: 1%
- Population Mitotic Cells (%) [4]: 73%
- Population Normal (%) [4]: 98%
- Population Pyknosed Nuclei (%) [4]: 15%
- Population Tubulin-Different-Phenotype (%) [4]: 37%
- Total Cell Count [4]: 121
- Population Apoptotic (%) [5]: 54%
- Population Fragmented Nuclei (%) [5]: 10%
- Population Healthy Nuclei (%) [5]: 76%
- Population Hoechst High Intensity Objects (%) [5]: 6%
- Population Membrane Permeable-Phenotype (%) [5]: 2%
- Population Mitochondria Different-Phenotype (%) [5]: 4%
- Population Mitotic Cells (%) [5]: 45%
- Population Normal (%) [5]: 93%
- Population Pyknosed Nuclei (%) [5]: 12%
- Population Tubulin-Different-Phenotype (%) [5]: 30%
- Total Cell Count [5]: 97
- Population Apoptotic (%) [6]: 47%
- Population Fragmented Nuclei (%) [6]: 35%
- Population Healthy Nuclei (%) [6]: 38%
- Population Hoechst High Intensity Objects (%) [6]: 10%
- Population Membrane Permeable-Phenotype (%) [6]: 3%
- Population Mitochondria Different-Phenotype (%) [6]: 0%
- Population Mitotic Cells (%) [6]: 52%
- Population Normal (%) [6]: 89%
- Population Pyknosed Nuclei (%) [6]: 25%
- Population Tubulin-Different-Phenotype (%) [6]: 61%
- Total Cell Count [6]: 91
- Population Apoptotic (%) [7]: 46%
- Population Fragmented Nuclei (%) [7]: 10%
- Population Healthy Nuclei (%) [7]: 79%
- Population Hoechst High Intensity Objects (%) [7]: 0%
- Population Membrane Permeable-Phenotype (%) [7]: 2%
- Population Mitochondria Different-Phenotype (%) [7]: 6%
- Population Mitotic Cells (%) [7]: 53%
- Population Normal (%) [7]: 99%
- Population Pyknosed Nuclei (%) [7]: 9%
- Population Tubulin-Different-Phenotype (%) [7]: 28%
- Total Cell Count [7]: 135
- Population Apoptotic (%) [8]: 42%
- Population Fragmented Nuclei (%) [8]: 19%
- Population Healthy Nuclei (%) [8]: 67%
- Population Hoechst High Intensity Objects (%) [8]: 4%
- Population Mitochondria Different-Phenotype (%) [8]: 9%
- Population Mitotic Cells (%) [8]: 57%
- Population Normal (%) [8]: 95%
- Population Pyknosed Nuclei (%) [8]: 12%
- Population Tubulin-Different-Phenotype (%) [8]: 38%
- Total Cell Count [8]: 116
- Population Apoptotic (%) [9]: 69%
- Population Fragmented Nuclei (%) [9]: 19%
- Population Healthy Nuclei (%) [9]: 58%
- Population Hoechst High Intensity Objects (%) [9]: 2%
- Population Membrane Permeable-Phenotype (%) [9]: 0%
- Population Mitochondria Different-Phenotype (%) [9]: 1%
- Population Mitotic Cells (%) [9]: 30%
- Population Normal (%) [9]: 97%
- Population Pyknosed Nuclei (%) [9]: 21%
- Population Tubulin-Different-Phenotype (%) [9]: 33%
- Total Cell Count [9]: 109
- Population Apoptotic (%) [10]: 36%
- Population Fragmented Nuclei (%) [10]: 40%
- Population Healthy Nuclei (%) [10]: 47%
- Population Hoechst High Intensity Objects (%) [10]: 5%
- Population Membrane Permeable-Phenotype (%) [10]: 12%
- Population Mitochondria Different-Phenotype (%) [10]: 9%
- Population Mitotic Cells (%) [10]: 63%
- Population Normal (%) [10]: 94%
- Population Pyknosed Nuclei (%) [10]: 12%
- Population Tubulin-Different-Phenotype (%) [10]: 70%
- Total Cell Count [10]: 92
- Population Apoptotic (%) [11]: 50%
- Population Fragmented Nuclei (%) [11]: 21%
- Population Healthy Nuclei (%) [11]: 69%
- Population Hoechst High Intensity Objects (%) [11]: 2%
- Population Membrane Permeable-Phenotype (%) [11]: 0%
- Population Mitochondria Different-Phenotype (%) [11]: 7%
- Population Mitotic Cells (%) [11]: 50%
- Population Normal (%) [11]: 97%
- Population Pyknosed Nuclei (%) [11]: 8%
- Population Tubulin-Different-Phenotype (%) [11]: 33%
- Total Cell Count [11]: 141
- Population Apoptotic (%) [12]: 75%
- Population Fragmented Nuclei (%) [12]: 29%
- Population Healthy Nuclei (%) [12]: 61%
- Population Hoechst High Intensity Objects (%) [12]: 3%
- Population Membrane Permeable-Phenotype (%) [12]: 2%
- Population Mitochondria Different-Phenotype (%) [12]: 5%
- Population Mitotic Cells (%) [12]: 25%
- Population Normal (%) [12]: 96%
- Population Pyknosed Nuclei (%) [12]: 9%
- Total Cell Count [12]: 131
